Measured values published in ChEMBL document CHEMBL1148187, “Modified taxols, 9. Synthesis and biological evaluation of 7-substituted photoaffinity analogues of taxol” (J Nat Prod, 1993).
The source made the active and inactive calls. No cut-off for these calls is given here.

What was measured:
[1] = Inhibition of bovine brain tubulin depolymerization after 20 mins by turbidimetry; design: species or system Bos taurus
Outline: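 Purified bovine brain tubulin 10 μM (1.0 mg/ml) in 1.0 M monosodium glutamate (pH 6.6), 50 μM GTP, 4% DMSO, with varying analogue concentrations. Temperature jump 0 to 37°, held about 20 min, then reverse jump to 0°. Maximum depolymerization rate read as fall in A350 or A420. IC50 interpolated; at least three independent determinations.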

Bos taurus [2] = species: Bos taurus; assay: Induction of bovine brain tubulin polymerization at 40 uM by turbidimetry in presence of 4-morpholine-ethanesulfonate
Outline: (§1)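 Low ionic strength turbidimetry at 350 or 420 nm: 10 μM purified bovine brain tubulin in 0.1 M 4-morpholine-ethanesulfonate (pH 6.9), 0.5 mM MgCl2, 100 μM GTP, 4% DMSO. Baseline at 0°, then temperature stepped to 15° and 37°.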

Bos taurus [3] = species: Bos taurus; assay: Induction of bovine brain tubulin depolymerization at 10 uM by turbidimetry in presence of glutamate
Outline: (§2)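 Turbidimetry at 350 or 420 nm of 10 μM purified bovine brain tubulin in 1.0 M monosodium glutamate (pH 6.6), 50 μM GTP, 4% DMSO. Baseline at 0°, then stepped temperatures: 15°, 37°, then down to 10° and 0° to follow depolymerization.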

Bos taurus [4] = species: Bos taurus; assay: Induction of bovine brain tubulin polymerization at 10 uM at 0 degC by turbidimetry at lower temperature in presence of glutamate; conditions: in the assay text read “at 15 degC” for “at 0 degC”; outline: as §2
Bos taurus [5] = species: Bos taurus; assay: Induction of bovine brain tubulin polymerization at 10 uM by turbidimetry at 37 degC in presence of 4-morpholine-ethanesulfonate; outline: as §1
Bos taurus [6] = species: Bos taurus; assay: Induction of bovine brain tubulin polymerization at 10 uM by turbidimetry at 15 degC in presence of 4-morpholine-ethanesulfonate
Outline: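 Purified bovine brain tubulin at 10 μM (1.0 mg/ml) in 0.1 M 4-morpholine-ethanesulfonate (pH 6.9) with 0.5 mM MgCl2, 100 μM GTP, 4% (v/v) DMSO, and agent at 10 μM. Baseline was read at 0°, the controller was then set to 15°, and later temperature steps followed. Polymerization was followed by turbidity at 350 or 420 nm.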

Row | IC50 [1] | Activity (Bos taurus [2]) | Activity (Bos taurus [3]) | Activity (Bos taurus [4]) | Activity (Bos taurus [5]) | Activity (Bos taurus [6]) | SMILES
1 | 650 nM | inactive | – | – | – | – | CC(=O)O[C@H]1C(=O)[C@]2(C)[C@@H](OC(=O)c3ccccc3)C[C@H]3OC[C@@]3(OC(C)=O)[C@H]2[C@H](OC(=O)c2ccccc2)[C@]2(O)C[C@H](OC(=O)[C@H](O)[C@@H](NC(=O)c3ccccc3)c3ccccc3)C(C)=C1C2(C)C [PACLITAXEL C7 BENZOIC ACID ESTER]
2 | 420 nM | – | < 50% | Active | Active | inactive | CC(=O)O[C@H]1C(=O)[C@@]2(C)[C@H]([C@H](OC(=O)c3ccccc3)[C@]3(O)C[C@H](OC(=O)[C@H](O)[C@@H](NC(=O)c4ccccc4)c4ccccc4)C(C)=C1C3(C)C)[C@]1(OC(C)=O)CO[C@@H]1C[C@@H]2O [PACLITAXEL]
